pIC50, pKd: −log10 of the molar value. One block for each compound: values may come before it. The source made the active and inactive calls. No cut-off for these calls is given here.
Key:
Quadruplex RNA [1] = assay: Binding affinity to DHX15 rG4 (unknown origin) assessed as dissociation constant measured after 320 secs by SPR analysis; type: nucleic-acid assay
Reticulocyte [2] = assay: Inhibition of DHX15 mRNA translation in rabbit reticulocyte lysate transfected with DHX15-G4-Del-FL at 10 uM incubated for 15 mins by firefly luciferase assay; type: functional, subcellular; conditions: Oryctolagus cuniculus
Method in brief: (§1)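 Cell-free translation: in vitro transcribed firefly luciferase reporter RNAs carrying DHX15 5' region (WT or G4-deleted) incubated in rabbit reticulocyte lysate with analyte, dose-dependent; luciferase activity as translation read-out; IC50 from dose-response.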

[3] = Inhibition of DHX15 mRNA translation in rabbit reticulocyte lysate transfected with DHX15-G4-WT-FL at 10 uM incubated for 15 mins by firefly luciferase assay relative to control; type: functional; conditions: Oryctolagus cuniculus, 0.25 h; method in brief: as §1
Quadruplex RNA [4] = assay: Displacement of ThT from DHX15 rG4 (unknown origin) at upto 100 uM measured after 15 mins by FID assay relative to control; type: nucleic-acid assay
Method in brief: (§2)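 Fluorescent intercalator displacement on DHX15 rG4, dose-dependent, using thioflavin T or Hoechst 33258 (groove binder) as probe; displacement measured as loss of probe fluorescence.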

Quadruplex RNA [5] = assay: Binding affinity to DHX15 rG4 (unknown origin) assessed as thermal stability by measuring change in melting temperature at 50 uM by circular dichroism method; type: nucleic-acid assay
Method in brief: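 CD thermal melt of DHX15 rG4 with 50 μM analyte present; stabilization reported as ΔTm.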

[6] = Inhibition of DHX15 mRNA translation in rabbit reticulocyte lysate transfected with DHX15-G4-WT-FL incubated for 15 mins by firefly luciferase assay; type: functional, subcellular, Oryctolagus cuniculus; method in brief: as §1
[7] = Inhibition of DHX15 mRNA translation in rabbit reticulocyte lysate transfected with DHX15-G4-WT-FL at upto 50 uM incubated for 15 mins by firefly luciferase assay relative to control; type: functional, Oryctolagus cuniculus; conditions: 0.25 h, up to 50 µM; method in brief: as §1
Reticulocyte [8] = assay: Inhibition of DHX15 mRNA translation in rabbit reticulocyte lysate transfected with DHX15-G4-Del-FL at upto 50 uM incubated for 15 mins by firefly luciferase assay; type: functional, subcellular; conditions: Oryctolagus cuniculus; method in brief: as §1
Quadruplex RNA [9] = assay: Displacement of Hoechst 33258 from DHX15 rG4 (unknown origin) at 100 uM measured after 15 mins by FID assay relative to control; type: nucleic-acid assay; method in brief: as §2
Quadruplex RNA [10] = assay: Binding affinity to DHX15 rG4 (unknown origin) assessed as induction of RNA G quadruplex formation by measuring increase in intensity at 4 to 20 uM in presence of KCl by circular dichroism method; type: nucleic-acid assay; conditions: dose 4-20 µM

pKd (Quadruplex RNA [1]): < 4.00
SMILES: O=C(O)[C@@H]1Cc2ccccc2CN1

inhibition (Reticulocyte [2]): inactive
SMILES: CN(C)c1ccc(Nc2c3ccc(NC(=O)CCN4CCCC4)cc3nc3cc(NC(=O)CCN4CCCC4)ccc23)cc1
inhibition at 10 µM [3]: 67%

Activity (Quadruplex RNA [4]): 50%
pKd (Quadruplex RNA [1]): 4.90
ΔTm (Quadruplex RNA [5]): 3.6 °C
pIC50 [6]: 4.64
inhibition (Reticulocyte [8]): inactive
Activity (Quadruplex RNA [9]): 20%
Activity (Quadruplex RNA [10]): Active
SMILES: Nc1cc2[nH]c(=O)[nH]c2cc1N1CCCC1
inhibition (INH) [7]: 57%

pKd (Quadruplex RNA [1]): < 4.00
SMILES: O=C(O)[C@H]1Cc2ccccc2CN1

— ChEMBL document CHEMBL5532739, “Competitive Microarray Screening Reveals Functional Ligands for the DHX15 RNA G-Quadruplex” (ACS Med Chem Lett, 2024)
